Experimental findings from ChEMBL document CHEMBL4229525, “Anti-angiogenic and anticancer effects of baicalein derivatives based on transgenic zebrafish model” (Bioorg Med Chem, 2018) are described below.

Data set [1] is filed under the species Danio rerio. In words: Antiangiogenic activity in 24 to 72 hrs post fertilized zebra fish embryo harboring fli1:EGFP after 48 hrs by fluorescence microscopic analysis. It is filed as functional. An outline of the steps:
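Tg(fli1:EGFP) zebrafish: 20 dechorionated 24 hpf embryos per group in 1 mL embryo water with compound (1, 5, 10, 25, 50, 75, 100, 150, 200 μM), 28.5 °C for 48 h. Embryos anaesthetised in 0.016% tricaine; ISVs imaged by fluorescence microscopy at 72 hpf and scored for vessel defects and overall morphology. SU5416 positive control.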

Data set [2] in a line: Toxicity index, ratio of MTC for 24 to 72 hrs post fertilized zebra fish embryo harboring fli1:EGFP to MEC for antiangiogenic activity in 24 to 72 hrs post fertilized zebra fish embryo harboring fli1:EGFP. It is filed as organism-based, Danio rerio. The following applies: fli1:EGFP transgenic, zebrafish, in vivo. An outline of the steps: (§1)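 Dechorionated Tg(fli1:EGFP) embryos at 24 hpf, 20 per group, were kept in 1 mL embryo water with compound at 28.5 °C for a further 48 h. Compound was tested at 1, 5, 10, 25, 50, 75, 100, 150 and 200 μM. At 72 hpf, embryos anaesthetised with 0.016% tricaine had their ISVs imaged by fluorescence microscopy, with SU5416 as positive control. Definitions used: LOEC is anti-angiogenic effect in most larvae; LOTC is lowest toxic concentration; LC100 is total embryo lethality. TI = LOTC/LOEC; AI = LC100/LOEC.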

Data set [3] is described as follows: Antiangiogenic index, ratio of LC100 for 24 to 72 hrs post fertilized zebra fish embryo harboring fli1:EGFP to MEC for antiangiogenic activity in 24 to 72 hrs post fertilized zebra fish embryo harboring fli1:EGFP. To be noted: fli1:EGFP transgenic, zebrafish, in vivo. It is filed as toxicity, organism-based, Danio rerio. An outline of the steps:
as §1

For data set [4], the species on record is Danio rerio. In words: Toxicity in 24 to 72 hrs post fertilized zebra fish embryo harboring fli1:EGFP. Format: organism-based. The following applies: zebrafish, in vivo. An outline of the steps: as §1

`O=C(COc1c(OCc2ccccc2)cc2oc(-c3ccccc3)cc(=O)c2c1O)N1CCOCC1` gave an MEC in the data set filed under Danio rerio [1] of 50 µM. Further, the selectivity ratio in data set [2] was determined as 1. Also, the selectivity ratio in data set [3] came to 2. In the data set listed under Danio rerio [4], this compound came in with an LC100 of 100 µM and an MTC of 50 µM.

In the data set listed under Danio rerio [1], `O=c1cc(-c2ccccc2)oc2cc(O)c(O)c(O)c12` [BAICALEIN] showed an MEC of 0.5 µM. The selectivity ratio in data set [2] worked out at 1. Moreover, in data set [3], the selectivity ratio worked out at 2. For the same compound, in the data set listed under Danio rerio [4], the LC100 turned out to be 1 µM and the MTC turned out to be 0.5 µM.

In the case of `O=c1cc(-c2ccccc2)oc2cc(O)c(OCCCCO)c(O)c12`, the MEC in the data set listed under Danio rerio [1] is 5 µM. The selectivity ratio in data set [2] amounted to 2. In data set [3], the selectivity ratio was 6. In the data set listed under Danio rerio [4], this compound yielded an LC100 of 30 µM and an MTC of 10 µM.

With `O=C(O)COc1c(O)cc2oc(-c3ccccc3)cc(=O)c2c1O`, the MEC in the data set filed under Danio rerio [1] is over 50 µM. In the data set listed under Danio rerio [4], this compound came in with an LC100 of 50 µM and an MTC of over 50 µM.

`O=c1cc(-c2ccccc2)oc2cc(O)c(OCCCCCNCCO)c(O)c12` gave an MEC in the data set filed under Danio rerio [1] of 25 µM. Also, in data set [2], the selectivity ratio was 2. Further, in data set [3], the selectivity ratio is 4. Moreover, in the data set filed under Danio rerio [4], the LC100 is 100 µM and the MTC worked out at 50 µM.

For the compound `CCN1CCN(C(=O)COc2c(OCc3ccccc3)cc3oc(-c4ccccc4)cc(=O)c3c2O)CC1`, in the data set listed under Danio rerio [4], the LC100 entry is “Nd(Insoluble)” and the MTC result was “Nd(Insoluble)”.

As to `O=C(COc1c(OCc2ccccc2)cc2oc(-c3ccccc3)cc(=O)c2c1O)N1CCC(O)CC1`, the MEC in the data set filed under Danio rerio [1] is 25 µM. The selectivity ratio in data set [2] turned out to be 1; in data set [3], 4. The compound also returned an LC100 in the data set listed under Danio rerio [4] of 100 µM. Besides, the MTC in the data set listed under Danio rerio [4] was found to be 25 µM.

In the data set filed under Danio rerio [1], `O=C(COc1c(OCc2ccccc2)cc2oc(-c3ccccc3)cc(=O)c2c1O)N1CCCC1` registered an MEC of 100 µM. For the same compound, in data set [2], the selectivity ratio stood at 1. Moreover, the selectivity ratio in data set [3] was over 2. In the data set listed under Danio rerio [4], this compound showed an LC100 of over 200 µM and an MTC of 100 µM.

In the data set listed under Danio rerio [1], `O=C(O)CCC(=O)OCCOc1c(O)cc2oc(-c3ccccc3)cc(=O)c2c1O` returned an MEC of 50 µM. The selectivity ratio in data set [2] is over 1.5. Besides, the selectivity ratio in data set [3] is 1.5. In the data set listed under Danio rerio [4], this compound yielded an LC100 of 75 µM and an MTC of over 75 µM.

Consider `CN1CCN(C(=O)COc2c(OCc3ccccc3)cc3oc(-c4ccccc4)cc(=O)c3c2O)CC1`, for which, in the data set filed under Danio rerio [1], the MEC stood at 10 µM. Further, in data set [2], the selectivity ratio amounted to 1. Moreover, the selectivity ratio in data set [3] was 5. In the data set listed under Danio rerio [4], this compound displayed an LC100 of 50 µM and an MTC of 10 µM.

On to `O=c1cc(-c2ccccc2)oc2cc(O)c(OCCO)c(O)c12`, for which the MEC in the data set listed under Danio rerio [1] amounted to 5 µM. Further, the selectivity ratio in data set [2] stood at 2. Further, the selectivity ratio in data set [3] was determined as 10. In the data set listed under Danio rerio [4], this compound returned an LC100 of 50 µM and an MTC of 10 µM.

In the case of `O=c1cc(-c2ccccc2)oc2cc(O)c(OCCCO)c(O)c12`, in the data set listed under Danio rerio [1], the MEC amounted to 2.5 µM. The selectivity ratio in data set [2] turned out to be 1; in data set [3], 6. Besides, in the data set listed under Danio rerio [4], the LC100 came out at 15 µM. The same compound yielded an MTC in the data set listed under Danio rerio [4] of 2.5 µM.

The compound `O=c1cc(-c2ccccc2)oc2cc(OCCCO)c(O)c(O)c12` showed an MEC in the data set listed under Danio rerio [1] of 100 µM. The values for the selectivity ratio in data set [2] and in data set [3] were 1 and over 2, respectively. Further, the LC100 in the data set listed under Danio rerio [4] was over 200 µM. Besides, the MTC in the data set listed under Danio rerio [4] is 100 µM.

Take `O=C(COc1c(OCc2ccccc2)cc2oc(-c3ccccc3)cc(=O)c2c1O)N(CCO)CCO`: the MEC in the data set listed under Danio rerio [1] is 100 µM. Besides, the selectivity ratio in data set [2] amounted to 1. Also, in data set [3], the selectivity ratio was found to be 2. Further, in the data set listed under Danio rerio [4], the LC100 amounted to 200 µM and the MTC turned out to be 100 µM.

In the case of `O=c1cc(-c2ccccc2)oc2cc(O)c(OCC(O)CO)c(O)c12` (stereo not drawn), the MEC in the data set listed under Danio rerio [1] was found to be 50 µM. The selectivity ratio in data set [2] worked out at 1. Moreover, the selectivity ratio in data set [3] came out at 2. Also, in the data set filed under Danio rerio [4], the LC100 amounted to 100 µM and the MTC is 50 µM.

As for `Cc1cc(C)c(/C=C2\C(=O)Nc3ccccc32)[nH]1` [SEMAXANIB], in the data set filed under Danio rerio [1], the MEC turned out to be 1 µM. Further, in data set [2], the selectivity ratio is 1.5. The selectivity ratio in data set [3] came out at 5. In the data set filed under Danio rerio [4], this compound gave an LC100 of 5 µM and an MTC of 1.5 µM.

Regarding `CCN(CC)C(=O)COc1c(O)cc2oc(-c3ccccc3)cc(=O)c2c1O`, the MEC in the data set filed under Danio rerio [1] is 200 µM. In addition, in data set [2], the selectivity ratio was 1. Also, the selectivity ratio in data set [3] was found to be 1. In the data set filed under Danio rerio [4], this compound displayed an LC100 of 200 µM and an MTC of 200 µM.

In the case of `O=C(COc1c(OCc2ccccc2)cc2oc(-c3ccccc3)cc(=O)c2c1O)N1CCN(CCO)CC1`, in the data set filed under Danio rerio [1], the MEC was 200 µM. In data set [2], the selectivity ratio came out at 1. The selectivity ratio in data set [3] was 1. Moreover, in the data set filed under Danio rerio [4], the LC100 was found to be 200 µM and the MTC turned out to be 200 µM.

In the data set listed under Danio rerio [1], `COc1c(OCCCN(C)CCO)c(O)cc2oc(-c3ccccc3)cc(=O)c12` returned an MEC of 100 µM. In addition, the selectivity ratio in data set [2] came to 1. Further, the selectivity ratio in data set [3] is over 2. In the data set filed under Danio rerio [4], the LC100 is over 200 µM and the MTC worked out at 100 µM.

As for `O=C(COc1c(O)cc2oc(-c3ccccc3)cc(=O)c2c1O)N1CCNCC1`, the MEC in the data set listed under Danio rerio [1] turned out to be 10 µM. Besides, the selectivity ratio in data set [2] stood at 1.5; in data set [3], 5. In the data set listed under Danio rerio [4], this compound came in with an LC100 of 50 µM. Also, in the data set filed under Danio rerio [4], the MTC was 15 µM.

For `CN(C)CCNC(=O)COc1c(O)cc2oc(-c3ccccc3)cc(=O)c2c1O`, the MEC in the data set listed under Danio rerio [1] stood at 100 µM. The values for the selectivity ratio in data set [2] and in data set [3] were 1 and over 2, respectively. In the data set listed under Danio rerio [4], this compound returned an LC100 of over 200 µM. In the data set filed under Danio rerio [4], this compound registered an MTC of 100 µM.

`O=c1cc(-c2ccccc2)oc2cc(O)c(OCCCCCCO)c(O)c12` came in with an MEC in the data set listed under Danio rerio [1] of 2.5 µM. The selectivity ratio in data set [2] was found to be 1. In data set [3], the selectivity ratio turned out to be 4. In the data set listed under Danio rerio [4], this compound showed an LC100 of 10 µM and an MTC of 2.5 µM.

Regarding `O=C(COc1c(O)cc2oc(-c3ccccc3)cc(=O)c2c1O)N(CCO)CCO`, the MEC in the data set listed under Danio rerio [1] was over 200 µM. In the data set filed under Danio rerio [4], the LC100 was over 200 µM and the MTC is over 200 µM.

Take `CN1CCN(C(=O)COc2c(O)cc3oc(-c4ccccc4)cc(=O)c3c2O)CC1`: in the data set listed under Danio rerio [1], the MEC was 10 µM. The selectivity ratio in data set [2] came to 1.5. Also, the selectivity ratio in data set [3] was found to be 5. In the data set filed under Danio rerio [4], this compound gave an LC100 of 50 µM and an MTC of 15 µM.

Compound `O=C(COc1c(O)cc2oc(-c3ccccc3)cc(=O)c2c1O)NCCO` came in with an MEC in the data set filed under Danio rerio [1] of 200 µM. Also, the selectivity ratio in data set [2] stood at 1. Also, in data set [3], the selectivity ratio stood at 1. Besides, in the data set listed under Danio rerio [4], the LC100 amounted to 200 µM and the MTC turned out to be 200 µM.

With `O=C(COc1c(OCc2ccccc2)cc2oc(-c3ccccc3)cc(=O)c2c1O)N1CCN(c2ncccn2)CC1`, in the data set filed under Danio rerio [1], the MEC stood at 75 µM. Besides, the selectivity ratio in data set [2] was found to be 1. In addition, the selectivity ratio in data set [3] was determined as 1.3. In the data set filed under Danio rerio [4], this compound showed an LC100 of 100 µM and an MTC of 75 µM.

`CC(C)=CCOc1cc2oc(-c3ccccc3)cc(=O)c2c(O)c1O` gave an MEC in the data set filed under Danio rerio [1] of 50 µM. Moreover, the selectivity ratio in data set [2] was determined as 1. Further, in data set [3], the selectivity ratio was 2. Moreover, in the data set listed under Danio rerio [4], the LC100 turned out to be 100 µM and the MTC turned out to be 50 µM.

Turning to `O=C(COc1c(O)cc2oc(-c3ccccc3)cc(=O)c2c1O)N1CCC(O)CC1`, in the data set filed under Danio rerio [1], the MEC came out at 50 µM. Also, the selectivity ratio in data set [2] stood at 1. In data set [3], the selectivity ratio turned out to be 2. In addition, in the data set filed under Danio rerio [4], the LC100 was 100 µM and the MTC is 50 µM.

In the case of `O=c1cc(-c2ccccc2)oc2cc(O)c(OCCCCCO)c(O)c12`, in the data set listed under Danio rerio [1], the MEC came out at 1 µM. Further, the selectivity ratio was found to be 1 in data set [2] and 5 in data set [3]. The LC100 in the data set listed under Danio rerio [4] worked out at 5 µM. Moreover, in the data set filed under Danio rerio [4], the MTC worked out at 1 µM.

As to `O=C(COc1c(OCc2ccccc2)cc2oc(-c3ccccc3)cc(=O)c2c1O)NCCO`, the MEC in the data set listed under Danio rerio [1] came to 100 µM. Besides, the selectivity ratio in data set [2] was determined as 1. The selectivity ratio in data set [3] amounted to 2. Besides, in the data set listed under Danio rerio [4], the LC100 was found to be 200 µM and the MTC amounted to 100 µM.

`O=C(COc1c(O)cc2oc(-c3ccccc3)cc(=O)c2c1O)N1CCN(CCO)CC1` gave an MEC in the data set filed under Danio rerio [1] of 100 µM. The selectivity ratio in data set [2] turned out to be 1. Further, the selectivity ratio in data set [3] was over 2. In the data set filed under Danio rerio [4], the LC100 was over 200 µM and the MTC stood at 100 µM.
